pIC50: −log10 of the molar value.
Key:
[1] = target: T1, Nitric oxide synthase, inducible (Mus musculus) (UniProt P29477); assay: Percent inhibition of Nitrite accumulation at a concentration of 10 uM was determined in RAW 264.7 cells; assay type: functional, cell-based
T1 sequence (whole entry): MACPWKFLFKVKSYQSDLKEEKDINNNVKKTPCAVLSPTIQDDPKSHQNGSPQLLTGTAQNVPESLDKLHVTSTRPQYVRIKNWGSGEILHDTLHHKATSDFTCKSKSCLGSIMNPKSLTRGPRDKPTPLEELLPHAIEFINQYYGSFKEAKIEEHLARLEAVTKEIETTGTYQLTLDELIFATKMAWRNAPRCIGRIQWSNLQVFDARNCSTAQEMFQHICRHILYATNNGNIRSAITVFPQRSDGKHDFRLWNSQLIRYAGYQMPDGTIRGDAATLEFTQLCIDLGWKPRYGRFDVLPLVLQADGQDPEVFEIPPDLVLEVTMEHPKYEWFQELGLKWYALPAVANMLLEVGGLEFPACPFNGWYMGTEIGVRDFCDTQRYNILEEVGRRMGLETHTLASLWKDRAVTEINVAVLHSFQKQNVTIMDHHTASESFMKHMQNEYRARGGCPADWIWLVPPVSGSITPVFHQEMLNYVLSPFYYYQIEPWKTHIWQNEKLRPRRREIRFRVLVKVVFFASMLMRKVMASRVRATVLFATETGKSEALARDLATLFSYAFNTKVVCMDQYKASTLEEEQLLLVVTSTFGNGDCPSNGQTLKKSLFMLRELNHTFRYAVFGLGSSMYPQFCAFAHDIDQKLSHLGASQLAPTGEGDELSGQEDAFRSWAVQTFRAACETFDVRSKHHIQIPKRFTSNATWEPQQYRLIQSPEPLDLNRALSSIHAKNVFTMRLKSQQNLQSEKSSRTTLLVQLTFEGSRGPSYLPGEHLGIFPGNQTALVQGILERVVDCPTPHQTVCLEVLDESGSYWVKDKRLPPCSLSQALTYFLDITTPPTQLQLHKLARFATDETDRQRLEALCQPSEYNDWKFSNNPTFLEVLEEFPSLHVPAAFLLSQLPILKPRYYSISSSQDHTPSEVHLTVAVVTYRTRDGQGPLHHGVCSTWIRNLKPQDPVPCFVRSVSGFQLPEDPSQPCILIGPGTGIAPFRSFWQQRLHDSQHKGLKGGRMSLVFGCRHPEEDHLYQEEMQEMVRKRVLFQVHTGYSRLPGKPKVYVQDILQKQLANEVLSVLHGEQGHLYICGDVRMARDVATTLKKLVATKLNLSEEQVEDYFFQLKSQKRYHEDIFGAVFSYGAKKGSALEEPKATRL
Procedure, shortened: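 Nitrite accumulation measured in RAW 264.7 cells at 2 × 10⁶/mL stimulated with E. coli LPS, with compound at 10 µM or vehicle, 37 °C, 20 h. Nitrite read fluorometrically against a sodium nitrite standard curve. Reported as mean±SEM % inhibition (n=6). One-way ANOVA followed by Dunnett's test.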

[2] = target: T2, Nitric oxide synthase, inducible (Mus musculus, UniProt P29477); assay: Inhibitory concentration required to produce 50% inhibition of the response was determined; range-0.461.81 uM; assay type: functional
T2 sequence (P29477 whole entry): T1 sequence (whole entry)
Procedure, shortened: (§1)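 Murine RAW 264.7 macrophages (DMEM, 10% FBS, 2 mM L-glutamine, penicillin/streptomycin) at 2 × 10⁶/mL co-incubated with E. coli LPS and test compound or vehicle, 37 °C, 20 h. Nitrite in the medium measured fluorometrically against a sodium nitrite standard curve. IC50 calculated from at least four significant concentrations and reported with 95% confidence limits. MTT reduction used to check cytotoxicity.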

[3] = target: T2, Nitric oxide synthase, inducible; assay: Inhibitory concentration required to produce 50% inhibition of the response was determined; range-0.431.85 uM; assay type: functional; procedure, shortened: as §1
[4] = target: T2, Nitric oxide synthase, inducible; assay: Inhibitory concentration required to produce 50% inhibition of the response was determined; range-0.431.12 uM; assay type: functional; procedure, shortened: as §1
[5] = target: T2, Nitric oxide synthase, inducible; assay: Inhibitory concentration required to produce 50% inhibition of the response was determined; range-0.150.47 uM; assay type: functional; procedure, shortened: as §1
[6] = target: T2, Nitric oxide synthase, inducible; assay: Inhibitory concentration required to produce 50% inhibition of the response was determined; range-0.541.16 uM; assay type: functional; procedure, shortened: as §1
[7] = target: T2, Nitric oxide synthase, inducible; assay: Inhibitory concentration required to produce 50% inhibition of the response was determined; range-0.811.70 uM; assay type: functional; procedure, shortened: as §1
[8] = target: T2, Nitric oxide synthase, inducible; assay: Inhibitory concentration required to produce 50% inhibition of the response was determined; assay type: functional; procedure, shortened: as §1

inhibition [1] [%]	SMILES	further results
43.6	COc1cc(OC)c(/C=C/C(=O)c2ccc(C(F)(F)F)cc2)c(OC)c1	
55.7	COc1ccc(/C=C/C(=O)c2ccc(F)cc2)c(OC)c1	
49.3	COc1cc(OC)c(OC)cc1/C=C/C(=O)c1ccc(C(F)(F)F)cc1	
77.5	COc1ccc(/C=C/C(=O)c2ccccc2C(F)(F)F)c(OC)c1	pIC50 [2]: 6.08
46.8	COc1ccc(/C=C/C(=O)c2ccc(C(F)(F)F)cc2)c(OC)c1	
55.8	COc1cc(/C=C/C(=O)c2ccc(C(F)(F)F)cc2)cc(OC)c1OC	
59	COc1cc(OC)c(/C=C/C(=O)c2ccc(F)cc2F)c(OC)c1	
99	COc1ccc(OC)c(/C=C/C(=O)c2ccccc2C(F)(F)F)c1	pIC50 [3]: 6.04
81.7	COc1cc(OC)c(OC)cc1/C=C/C(=O)c1ccc(F)cc1F	pIC50 [4]: 6.19
73.7	COc1cc(OC)c(OC)cc1/C=C/C(=O)c1ccccc1C(F)(F)F	pIC50 [5]: 6.55
52.4	COc1ccc(/C=C/C(=O)c2ccc(F)cc2F)cc1OC	
75	COc1cc(OC)c(/C=C/C(=O)c2cccc(C(F)(F)F)c2)c(OC)c1	pIC50 [6]: 5.74
26.7	COc1cc(OC)c(OC)cc1/C=C/C(=O)c1cccc(C(F)(F)F)c1	
76.3	COc1cc(OC)c(/C=C/C(=O)c2ccccc2C(F)(F)F)c(OC)c1	pIC50 [7]: 5.99
63.9	COc1cc(OC)c(/C=C/C(=O)c2ccc(F)cc2)c(OC)c1	
94.1	COc1cc(/C=C/C(=O)c2ccc(F)cc2)cc(OC)c1OC	pIC50 [8]: 7.52
60.1	COc1ccc(OC)c(/C=C/C(=O)c2ccc(C(F)(F)F)cc2)c1	
